Converted amounts (≈) assume the structure as drawn.

Experiment [1] relates to Escherichia coli. Put plainly: Antibacterial activity against Escherichia coli CCARM 1356 after 24 hrs by two-fold serial dilution method. It counts as functional. The note with it: CCARM 1356, 24 h. Summed up:
(§1)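 Strains grown to mid-log phase in Mueller-Hinton broth, then diluted 1000-fold in the same broth to about 10^5 CFU/mL. Compounds were made up as DMSO stocks and two-fold serially diluted from a final top concentration of 64 µg/mL. Incubation was 37 °C for 24 h. Growth was read as absorbance at 630 nm on a microplate reader. MIC assays were run in triplicate.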

Experiment [2] concerns Staphylococcus aureus. Kind of experiment: Antibacterial activity against Staphylococcus aureus RN4220 after 24 hrs by two-fold serial dilution method. The conditions noted are these: RN4220, 24 h. The format is functional. Summed up:
(§2)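 Broth microdilution MIC. Bacteria grown to mid-log phase in Mueller-Hinton broth, diluted 1000-fold, about 10^5 CFU/mL. Compounds from DMSO stocks, two-fold serial dilution from a final 64 µg/mL. Incubation at 37 °C for 24 h. Growth read as absorbance at 630 nm on a microplate reader. Run in triplicate.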

Experiment [3] has as its system Escherichia coli. Put plainly: Antibacterial activity against Escherichia coli KCTC 1924 after 24 hrs by two-fold serial dilution method. It counts as functional. The note with it: KCTC 1924, 24 h. The essentials:
as §1

Experiment [4] deals with Staphylococcus aureus. Kind of experiment: Bactericidal activity against quinolone-resistant Staphylococcus aureus CCARM 3519 after 24 hrs by agar plate method. The format is functional. The conditions noted are these: CCARM 3519, 24 h. The essentials: (§3)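 5 µL from each well without visible growth plated on fresh Mueller-Hinton agar, then 37 °C for a further 24 h. MBC is the lowest concentration giving no visible colonies. Run in triplicate.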

Experiment [5] concerns Staphylococcus aureus. Kind of experiment: Antibacterial activity against methicillin-resistant Staphylococcus aureus CCARM 3506 after 24 hrs by two-fold serial dilution method. It counts as functional. The note with it: CCARM 3506, 24 h. The essentials: as §2
The test system of experiment [6] is Streptococcus mutans. Kind of experiment: Antibacterial activity against Streptococcus mutans 3065 after 24 hrs by two-fold serial dilution method. It counts as functional. The note with it: Streptococcus mutans, 3065, 24 h. Summed up:
as §1

The subject of experiment [7] is Staphylococcus aureus. Put plainly: Antibacterial activity against quinolone-resistant Staphylococcus aureus CCARM 3519 after 24 hrs by two-fold serial dilution method. The conditions noted are these: CCARM 3519, 24 h. It counts as functional. The essentials: as §2
Another experiment concerns Candida albicans. Kind of experiment: Antifungal activity against Candida albicans 7535 after 24 hrs by two-fold serial dilution method. The note with it: Candida albicans, 7535, 24 h. It counts as functional.
Experiment [8] deals with Staphylococcus aureus. Put plainly: Antibacterial activity against methicillin-resistant Staphylococcus aureus CCARM 3167 after 24 hrs by two-fold serial dilution method. The format is functional. The conditions noted are these: CCARM 3167, 24 h. The essentials: as §2
Experiment [9] has as its system Pseudomonas aeruginosa. Put plainly: Antibacterial activity against Pseudomonas aeruginosa 2004 after 24 hrs by two-fold serial dilution method. It counts as functional. The conditions noted are these: Pseudomonas aeruginosa, 2004, 24 h. Summed up:
as §1

A further experiment relates to Salmonella typhimurium. Kind of experiment: Antibacterial activity against Salmonella typhimurium 2421 after 24 hrs by two-fold serial dilution method. The conditions noted are these: Salmonella enterica, 2421, 24 h. The format is functional, Salmonella enterica subsp. enterica serovar Typhimurium. Summed up:
as §1

In experiment [10] the test system is Streptococcus mutans. Kind of experiment: Bactericidal activity against Streptococcus mutans 3065 after 24 hrs by agar plate method. The note with it: Streptococcus mutans, 3065, 24 h. The format is functional. Summed up: (§4)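 Samples of 5 µL from MIC wells with no visible growth were plated onto fresh Mueller-Hinton agar and incubated a further 24 h at 37 °C. MBC is the lowest concentration giving no visible colony growth on the agar. Assays were run in triplicate.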

In experiment [11] the test system is Pseudomonas aeruginosa. Put plainly: Antibacterial activity against Pseudomonas aeruginosa 2742 after 24 hrs by two-fold serial dilution method. It counts as functional. The note with it: Pseudomonas aeruginosa, 2742, 24 h. Summed up: as §1
Experiment [12] relates to Staphylococcus aureus. Kind of experiment: Antibacterial activity against Staphylococcus aureus KCTC 503 after 24 hrs by two-fold serial dilution method. It counts as functional. The note with it: KCTC 503, 24 h. The essentials: as §1
For experiment [13], the system named is Staphylococcus aureus. Kind of experiment: Bactericidal activity against methicillin-resistant Staphylococcus aureus CCARM 3506 after 24 hrs by agar plate method. It counts as functional. The note with it: CCARM 3506, 24 h. Summed up:
as §3

Experiment [14] has as its system Staphylococcus aureus. Put plainly: Bactericidal activity against methicillin-resistant Staphylococcus aureus CCARM 3167 after 24 hrs by agar plate method. The conditions noted are these: CCARM 3167, 24 h. It counts as functional. The essentials:
as §3

The subject of experiment [15] is Staphylococcus aureus. Put plainly: Bactericidal activity against quinolone-resistant Staphylococcus aureus CCARM 3505 after 24 hrs by agar plate method. It counts as functional. The conditions noted are these: CCARM 3505, 24 h. The essentials: as §3
For experiment [16], the system named is Staphylococcus aureus. Kind of experiment: Bactericidal activity against Staphylococcus aureus RN4220 after 24 hrs by agar plate method. The format is functional. The note with it: RN4220, 24 h. The essentials: as §4
For experiment [17], the system named is Staphylococcus aureus. Kind of experiment: Antibacterial activity against quinolone-resistant Staphylococcus aureus CCARM 3505 after 24 hrs by two-fold serial dilution method. It counts as functional. The conditions noted are these: CCARM 3505, 24 h. The essentials: as §2
For experiment [18], the system named is Staphylococcus aureus. Put plainly: Antibacterial activity against Staphylococcus aureus KCTC 209 after 24 hrs by two-fold serial dilution method. The format is functional. The note with it: KCTC 209, 24 h. Summed up:
as §1

For experiment [19], the system named is Staphylococcus aureus. Put plainly: Bactericidal activity against Staphylococcus aureus KCTC 503 after 24 hrs by agar plate method. The format is functional. The note with it: KCTC 503, 24 h. The essentials:
as §3

Experiment [20] relates to Staphylococcus aureus subsp. aureus RN4220. Kind of experiment: Ratio of MBC to MIC for Staphylococcus aureus RN4220. It counts as functional. Summed up:
(§5)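 The ratio divides MBC by MIC for the same strain. MIC comes from two-fold broth microdilution in Mueller-Hinton broth (about 10^5 CFU/mL, 37 °C, 24 h, absorbance at 630 nm). MBC comes from subculturing 5 µL from clear wells onto Mueller-Hinton agar for another 24 h at 37 °C, taken as the lowest concentration with no colonies.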

Experiment [21] deals with Staphylococcus aureus. Kind of experiment: Ratio of MBC to MIC for Staphylococcus aureus KCTC 503. It counts as functional. The essentials: as §5
Experiment [22] has as its system Escherichia coli. Kind of experiment: Ratio of MBC to MIC for Escherichia coli KCTC 1924. It counts as functional. Summed up:
as §5

Experiment [23] deals with Escherichia coli. Put plainly: Bactericidal activity against Escherichia coli KCTC 1924 after 24 hrs by agar plate method. It counts as functional. The conditions noted are these: KCTC 1924, 24 h. The essentials: as §4

On to `O=C(O)[C@H](Cc1ccccc1)N1C(=O)/C(=C/c2ccc(/C=N/n3c(-c4ccccc4Br)n[nH]c3=S)cc2)SC1=S`, for which the minimum inhibitory concentration (MIC) was more than 128 µg/mL in the experiment with Escherichia coli [1]; 8 µg/mL (≈ 12.3 µM) in the experiment with Staphylococcus aureus [2]; more than 128 µg/mL against Escherichia coli [3]; 16 µg/mL (≈ 24.6 µM) in the experiment with Staphylococcus aureus [5]; 8 µg/mL (≈ 12.3 µM) in the experiment on Streptococcus mutans [6]; 8 µg/mL (≈ 12.3 µM) in the experiment on Staphylococcus aureus [7]. The MIC against Candida albicans is more than 64 µg/mL; against Staphylococcus aureus [8] it was 8 µg/mL (≈ 12.3 µM); against Pseudomonas aeruginosa [9], more than 128 µg/mL; in the experiment with Salmonella typhimurium, more than 128 µg/mL; in the experiment with Pseudomonas aeruginosa [11], more than 128 µg/mL; against Staphylococcus aureus [12], 8 µg/mL (≈ 12.3 µM). Besides, the minimum inhibitory concentration (MIC) in the experiment with Staphylococcus aureus [17] is 8 µg/mL (≈ 12.3 µM); with Staphylococcus aureus [18] it was more than 64 µg/mL. Also, the minimum bactericidal concentration (MBC) with Staphylococcus aureus [4] amounted to 32 µg/mL (≈ 49.2 µM); against Streptococcus mutans [10] it was 32 µg/mL (≈ 49.2 µM); against Staphylococcus aureus [13], 32 µg/mL (≈ 49.2 µM); against Staphylococcus aureus [14], 16 µg/mL (≈ 24.6 µM); in the experiment on Staphylococcus aureus [15], 32 µg/mL (≈ 49.2 µM); against Staphylococcus aureus [16], 16 µg/mL (≈ 24.6 µM). Further, in the experiment with Staphylococcus aureus [19], the minimal bactericidal concentration (MBC) came out at 8 µg/mL (≈ 12.3 µM). Also, the Ratio is listed as 2 in [20] and “<=4” with Staphylococcus aureus [21].
For `O=C(O)[C@H](Cc1ccccc1)N1C(=O)/C(=C/c2ccc(/C=N/n3c(-c4ccccc4)n[nH]c3=S)cc2)SC1=S`, the minimum inhibitory concentration (MIC) against Escherichia coli [1] was more than 128 µg/mL; in the experiment on Staphylococcus aureus [2], 8 µg/mL (≈ 14 µM); in the experiment on Escherichia coli [3], more than 128 µg/mL; with Staphylococcus aureus [5], 8 µg/mL (≈ 14 µM); in the experiment with Streptococcus mutans [6] it was 8 µg/mL (≈ 14 µM); against Staphylococcus aureus [7], 8 µg/mL (≈ 14 µM). Further, the minimal inhibitory concentration (MIC) was more than 64 µg/mL in the experiment on Candida albicans; 8 µg/mL (≈ 14 µM) against Staphylococcus aureus [8]; more than 128 µg/mL in the experiment on Pseudomonas aeruginosa [9]; more than 128 µg/mL in the experiment with Salmonella typhimurium; more than 128 µg/mL against Pseudomonas aeruginosa [11]; 8 µg/mL (≈ 14 µM) with Staphylococcus aureus [12]. Besides, the minimal inhibitory concentration (MIC) with Staphylococcus aureus [17] was 8 µg/mL (≈ 14 µM); against Staphylococcus aureus [18], more than 64 µg/mL. For the same molecule, the minimal bactericidal concentration (MBC) was found to be 32 µg/mL (≈ 56 µM) in the experiment on Staphylococcus aureus [4]; 16 µg/mL (≈ 28 µM) in the experiment with Streptococcus mutans [10]; 32 µg/mL (≈ 56 µM) in the experiment on Staphylococcus aureus [13]; 16 µg/mL (≈ 28 µM) against Staphylococcus aureus [14]; 32 µg/mL (≈ 56 µM) in the experiment with Staphylococcus aureus [15]; 16 µg/mL (≈ 28 µM) in the experiment with Staphylococcus aureus [16]. Besides, the MBC with Staphylococcus aureus [19] was found to be 8 µg/mL (≈ 14 µM). The Ratio is on record as 2 in [20] and “<=4” with Staphylococcus aureus [21].
As to `O=C(O)[C@H](Cc1ccccc1)N1C(=O)/C(=C/c2ccc(/C=N/n3c(-c4cccc(Br)c4)n[nH]c3=S)cc2)SC1=S`, the MIC with Escherichia coli [1] was more than 128 µg/mL; with Staphylococcus aureus [2], 32 µg/mL (≈ 49.2 µM); against Escherichia coli [3], 64 µg/mL (≈ 98.4 µM); against Staphylococcus aureus [5], 16 µg/mL (≈ 24.6 µM); with Streptococcus mutans [6], 64 µg/mL (≈ 98.4 µM); against Staphylococcus aureus [7], 32 µg/mL (≈ 49.2 µM). The MIC is more than 64 µg/mL against Candida albicans; 32 µg/mL (≈ 49.2 µM) in the experiment with Staphylococcus aureus [8]; more than 128 µg/mL against Pseudomonas aeruginosa [9]; more than 128 µg/mL with Salmonella typhimurium; more than 128 µg/mL with Pseudomonas aeruginosa [11]; 64 µg/mL (≈ 98.4 µM) against Staphylococcus aureus [12]. The results for the MIC against Staphylococcus aureus [17] and in the experiment with Staphylococcus aureus [18] were 16 µg/mL (≈ 24.6 µM) and more than 64 µg/mL, respectively. The Ratio entry in the experiment on Escherichia coli [22] and with Staphylococcus aureus [21] was “<=4” in each case. Also, the minimal bactericidal concentration (MBC) in the experiment on Staphylococcus aureus [4] is 256 µg/mL (≈ 393 µM); against Streptococcus mutans [10], more than 128 µg/mL; in the experiment on Staphylococcus aureus [13], 64 µg/mL (≈ 98.4 µM); in the experiment with Staphylococcus aureus [14] it was 128 µg/mL (≈ 197 µM); in the experiment with Escherichia coli [23] it was 64 µg/mL (≈ 98.4 µM); against Staphylococcus aureus [15], 128 µg/mL (≈ 197 µM). Moreover, the minimum bactericidal concentration (MBC) in the experiment on Staphylococcus aureus [16] came out at 256 µg/mL (≈ 393 µM); in the experiment on Staphylococcus aureus [19] it was 128 µg/mL (≈ 197 µM).
